Results published in ChEMBL document CHEMBL4368913, “Design, Synthesis, and Biological Evaluation of 6-Substituted Thieno[3,2- d]pyrimidine Analogues as Dual Epidermal Growth Factor Receptor Kinase and Microtubule Inhibitors” (J Med Chem, 2019).
Activity calls are given as the source filed them. The calls are words filed in the database; no cut-off is given here.

Experiments:
Tubulin = Tubulin (Bos taurus, UniProt Q6B856+Q862L2+Q862F3); assay: Inhibition of bovine brain tubulin polymerization after 20 mins
Summary of the method: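 Bovine brain tubulin (10 μM) preincubated with varying compound concentrations in 0.8 M monosodium glutamate, pH 6.6, at 30 °C, then chilled to 0 °C. 0.4 mM GTP added, mixtures warmed to 30 °C, assembly followed by turbidity at 350 nm.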

RS4-11 = assay: Antiproliferative activity against human RS4:11 cells after 72 hrs by MTT assay; type: functional, cell-based; conditions: RS4-11, 72 h
Summary of the method: (§1)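 Cells in medium with 10% FBS, seeded at 8×10^3 per well, 18 h at 37 °C, 5% CO2, then graded compound concentrations (DMSO ≤0.25%) for 72 h. Viability by MTT. […] Mean ± SE of dose-response curves from at least three independent experiments.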

HeLa [1] = assay: Antiproliferative activity against human HeLa cells after 72 hrs by MTT assay; type: functional, cell-based
[2] = target: Vascular endothelial growth factor receptor 2 (Homo sapiens, UniProt P35968); assay: Inhibition of wild type VEGFR2 (unknown origin) by bioluminescent ADP-glo kinase assay
[3] = target: T1, Epidermal growth factor receptor (Homo sapiens, UniProt P00533); assay: Inhibition of wild type EGFR (unknown origin) by bioluminescent ADP-glo kinase assay
HT-29 = assay: Antiproliferative activity against human HT-29 cells after 72 hrs by MTT assay; type: functional, cell-based; conditions: HT-29, 72 h
Jurkat [4] = assay: Antiproliferative activity against human Jurkat cells after 72 hrs by MTT assay; type: functional, cell-based; summary of the method: as §1
A549 = assay: Antiproliferative activity against human A549 cells after 72 hrs by MTT assay; type: functional, cell-based; conditions: A549, 72 h
Tubulin (Bos taurus) = Tubulin (Bos taurus) (UniProt Q6B856+Q862L2+Q862F3); assay: Inhibition of [3H]-colchicine binding to bovine brain tubulin at 1 to 5 uM after 20 mins relative to control
Summary of the method: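 Colchicine-binding inhibition in mixtures of 1 μM tubulin, 5 μM [3H]colchicine and test compound at 1 or 5 μM.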

HUVEC [5] = assay: Antivascular activity in HUVEC assessed as effect on mesh area at 10 to 100 nM after 1 hr by matrigel assay; type: functional, cell-based; conditions: Homo sapiens
Summary of the method: (§2)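 HUVECs (primary cord-derived, passages 1-6), 6×10^4 cells per well on Matrigel, left 6 h to form capillary tubes. Compound at 10 or 100 nM then added for 1 h. Five fields per well photographed at 10x, and network dimensional/topological parameters quantified. Mean ± S.E.M. of three independent experiments.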

[6] = target: T1, Epidermal growth factor receptor; assay: Inhibition of EGF-induced EGFR phosphorylation at Y1068 in human HeLa cells at 1 uM pretreated for 6 hrs followed by EGF cells and measured after 15 mins by Western blot analysis; type: cell-based
Summary of the method: (§3)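 HeLa cells treated 6 h with compound (10-1000 nM) or erlotinib, then stimulated with EGF for 15 min. EGF level is given as 50 ng/mL in the methods and 30 ng/mL in the figure legend. Lysates immunoblotted for total EGFR and phospho-Y1068, with β-actin as loading control.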

HeLa [7] = assay: Induction of ROS generation in human HeLa cells at 50 nM after 12 hrs by 2,7-dichlorodihydrofluorescein diacetate-staining based flow cytometry; type: functional, cell-based
Summary of the method: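 HeLa cells exposed 3, 6, 12 or 24 h to 50, 100 or 250 nM, then stained with JC-1 for mitochondrial potential or H2-DCFDA for ROS. Analysed by flow cytometry.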

HeLa [8] = assay: Induction of apoptosis in human HeLa cells assessed as decrease in […] expression at 50 to 100 nM after 24 to 48 hrs by Western blot analysis; type: functional, cell-based
Summary of the method: (§4)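 HeLa cells incubated with compound at indicated concentrations and times, then washed in ice-cold PBS and lysed 30 min on ice. 10 µg protein per lane run on SDS-PAGE, transferred to PVDF and blocked overnight at 4 °C in 5% BSA. Probed 2 h at room temperature for PARP, Mcl-1 or Bcl-2, detected by ECL, and reprobed for β-actin as loading control.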

[9] = Toxicity in C57BL/6 mouse allografted with mouse B16 cells assessed as body weight loss at 3 to 7.5 mg/kg, ip dosing starting on day 9 post tumor injection administered […] on day 9,11, 13 and 15; type: organism-based; conditions: in vivo
Summary of the method: (§5)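 Six-week-old male C57BL/6 mice injected subcutaneously in the dorsolateral flank with 2.5×10^5 BL6-B16 melanoma cells in PBS. Once tumors were palpable, ip dosing every other day on days 9, 11, 13 and 15 at 3 or 7.5 mg/kg in 50 µL DMSO. Vehicle controls; CA-4P 30 mg/kg reference. Tumor volume and body weight tracked; 5 mice/group, mean ± SEM.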

HeLa [10] = assay: Induction of cell cycle arrest in human HeLa cells assessed as arrest in mitotic phase at 100 nM after 24 hrs by p-histone H3 antibody staining based flow cytometry (reference value: 1.32%); type: functional
HUVEC [11] = assay: Antivascular activity in HUVEC assessed as effect on total branching length at 10 to 100 nM after 1 hr by matrigel assay; type: functional, cell-based; conditions: Homo sapiens; summary of the method: as §2
B16 [12] = assay: Antiproliferative activity against mouse B16 cells after 72 hrs by MTT assay; type: functional, cell-based; conditions: B16, 72 h
B16 [13] = assay: Antitumor activity against mouse B16 cells allografted in C57BL/6 mouse assessed as reduction in tumor burden at 3 mg/kg, ip dosing starting on day 9 post tumor injection administered […] on day 9,11, 13 and 15 relative to control; type: functional; design: scale not given: the % may be the effect or the level left; summary of the method: as §5
Jurkat [14] = assay: Induction of apoptosis in human Jurkat cells at 50 nM after 24 to 48 hrs by Annexin V/propidium iodide-double staining-based flow cytometry; type: functional, cell-based; conditions: TDE = time-dependent effect
Summary of the method: (§6)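 HeLa or Jurkat cells exposed 24 or 48 h, then double-labelled with annexin-V-FITC and PI and analysed by flow cytometry for phosphatidylserine exposure.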

[15] = Cytotoxicity against HUVEC assessed as inhibition of cell growth; type: cell-based; conditions: human, HUVEC cells
HeLa [16] = assay: Induction of cell cycle arrest in human HeLa cells assessed as accumulation at G2/M phase at 25 nM after 24 hrs by propidium iodide-stained flow cytometry; type: functional, cell-based
Summary of the method: (§7)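 5×10^5 HeLa or Jurkat cells exposed 24 h, then collected, fixed in ice-cold 70% ethanol, treated with lysis buffer containing RNase A and 0.1% Triton X-100, and stained with PI. DNA content by flow cytometry. Mean ± SEM, three independent experiments.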

HUVEC [17] = assay: Antivascular activity in HUVEC assessed as effect on segment length at 10 to 100 nM after 1 hr by matrigel assay; type: functional, cell-based; conditions: Homo sapiens; summary of the method: as §2
HeLa [18] = assay: Induction of apoptosis in human HeLa cells assessed as decrease in bcl2 expression at 50 to 100 nM after 24 to 48 hrs by Western blot analysis; type: functional, cell-based; summary of the method: as §4
Jurkat [19] = assay: Induction of cell cycle arrest in human Jurkat cells assessed as accumulation at G2/M phase at 25 nM after 24 hrs by propidium iodide-stained flow cytometry; type: functional, cell-based; summary of the method: as §7
B16 [20] = assay: Antitumor activity against mouse B16 cells allografted in C57BL/6 mouse assessed as reduction in tumor burden at 7.5 mg/kg, ip dosing starting on day 9 post tumor injection administered […] on day 9,11, 13 and 15 relative to control; type: functional; design: scale not given: the % may be the effect or the level left; summary of the method: as §5
HeLa [21] = assay: Induction of cell cycle arrest in human HeLa cells assessed as arrest in mitotic phase at 50 nM after 24 hrs by p-histone H3 antibody staining based flow cytometry (reference value: 1.32%); type: functional
HeLa [22] = assay: Induction of apoptosis in human HeLa cells at 50 nM after 24 to 48 hrs by Annexin V/propidium iodide-double staining-based flow cytometry; type: functional, cell-based; conditions: TDE = time-dependent effect; summary of the method: as §6
HUVEC [23] = assay: Antivascular activity in HUVEC assessed as effect on master junction at 10 to 100 nM after 1 hr by matrigel assay; type: functional, cell-based; conditions: Homo sapiens; summary of the method: as §2
[24] = target: T1, Epidermal growth factor receptor; assay: Inhibition of EGF-induced EGFR phosphorylation at Y1068 in human HeLa cells pretreated for 6 hrs followed by EGF cells and measured after 15 mins by Western blot analysis; type: cell-based; summary of the method: as §3
HUVEC [25] = assay: Antivascular activity in HUVEC assessed as effect on number of meshes at 10 to 100 nM after 1 hr by matrigel assay; type: functional, cell-based; conditions: Homo sapiens; summary of the method: as §2
HUVEC [26] = assay: Antivascular activity in HUVEC assessed as effect on nodes at 10 to 100 nM after 1 hr by matrigel assay; type: functional, cell-based; conditions: Homo sapiens; summary of the method: as §2

T1 sequence (P00533 whole entry): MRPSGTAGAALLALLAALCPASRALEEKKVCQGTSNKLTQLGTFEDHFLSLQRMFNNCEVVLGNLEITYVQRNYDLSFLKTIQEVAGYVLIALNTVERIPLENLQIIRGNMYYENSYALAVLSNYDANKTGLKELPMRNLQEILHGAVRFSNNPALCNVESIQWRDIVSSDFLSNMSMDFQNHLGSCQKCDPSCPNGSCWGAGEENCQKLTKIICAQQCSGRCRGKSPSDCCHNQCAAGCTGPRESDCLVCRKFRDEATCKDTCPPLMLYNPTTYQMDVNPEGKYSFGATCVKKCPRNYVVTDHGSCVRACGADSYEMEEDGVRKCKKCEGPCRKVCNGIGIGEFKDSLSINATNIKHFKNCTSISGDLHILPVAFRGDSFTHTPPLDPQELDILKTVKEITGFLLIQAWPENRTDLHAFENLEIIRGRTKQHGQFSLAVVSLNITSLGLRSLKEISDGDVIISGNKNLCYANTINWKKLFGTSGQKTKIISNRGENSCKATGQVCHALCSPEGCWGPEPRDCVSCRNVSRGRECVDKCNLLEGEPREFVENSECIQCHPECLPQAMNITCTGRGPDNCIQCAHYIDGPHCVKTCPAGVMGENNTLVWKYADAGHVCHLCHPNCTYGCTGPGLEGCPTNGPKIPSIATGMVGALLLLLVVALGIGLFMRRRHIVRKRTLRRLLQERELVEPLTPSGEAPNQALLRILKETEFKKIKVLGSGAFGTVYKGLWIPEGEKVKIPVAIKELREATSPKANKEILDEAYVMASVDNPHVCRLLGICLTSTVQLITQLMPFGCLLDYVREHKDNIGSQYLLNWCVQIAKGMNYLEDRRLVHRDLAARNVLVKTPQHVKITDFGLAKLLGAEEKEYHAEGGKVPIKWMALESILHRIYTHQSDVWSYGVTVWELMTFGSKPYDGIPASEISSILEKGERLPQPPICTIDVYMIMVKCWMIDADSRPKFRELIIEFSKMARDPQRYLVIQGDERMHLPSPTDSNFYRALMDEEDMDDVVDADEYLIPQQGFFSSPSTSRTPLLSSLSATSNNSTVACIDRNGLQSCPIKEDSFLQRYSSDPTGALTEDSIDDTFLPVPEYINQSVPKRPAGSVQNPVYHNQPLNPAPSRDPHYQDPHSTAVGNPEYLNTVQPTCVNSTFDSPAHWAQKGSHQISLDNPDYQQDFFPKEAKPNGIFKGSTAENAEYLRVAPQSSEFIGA
Vascular endothelial growth factor receptor 2, sequence (P35968 whole entry): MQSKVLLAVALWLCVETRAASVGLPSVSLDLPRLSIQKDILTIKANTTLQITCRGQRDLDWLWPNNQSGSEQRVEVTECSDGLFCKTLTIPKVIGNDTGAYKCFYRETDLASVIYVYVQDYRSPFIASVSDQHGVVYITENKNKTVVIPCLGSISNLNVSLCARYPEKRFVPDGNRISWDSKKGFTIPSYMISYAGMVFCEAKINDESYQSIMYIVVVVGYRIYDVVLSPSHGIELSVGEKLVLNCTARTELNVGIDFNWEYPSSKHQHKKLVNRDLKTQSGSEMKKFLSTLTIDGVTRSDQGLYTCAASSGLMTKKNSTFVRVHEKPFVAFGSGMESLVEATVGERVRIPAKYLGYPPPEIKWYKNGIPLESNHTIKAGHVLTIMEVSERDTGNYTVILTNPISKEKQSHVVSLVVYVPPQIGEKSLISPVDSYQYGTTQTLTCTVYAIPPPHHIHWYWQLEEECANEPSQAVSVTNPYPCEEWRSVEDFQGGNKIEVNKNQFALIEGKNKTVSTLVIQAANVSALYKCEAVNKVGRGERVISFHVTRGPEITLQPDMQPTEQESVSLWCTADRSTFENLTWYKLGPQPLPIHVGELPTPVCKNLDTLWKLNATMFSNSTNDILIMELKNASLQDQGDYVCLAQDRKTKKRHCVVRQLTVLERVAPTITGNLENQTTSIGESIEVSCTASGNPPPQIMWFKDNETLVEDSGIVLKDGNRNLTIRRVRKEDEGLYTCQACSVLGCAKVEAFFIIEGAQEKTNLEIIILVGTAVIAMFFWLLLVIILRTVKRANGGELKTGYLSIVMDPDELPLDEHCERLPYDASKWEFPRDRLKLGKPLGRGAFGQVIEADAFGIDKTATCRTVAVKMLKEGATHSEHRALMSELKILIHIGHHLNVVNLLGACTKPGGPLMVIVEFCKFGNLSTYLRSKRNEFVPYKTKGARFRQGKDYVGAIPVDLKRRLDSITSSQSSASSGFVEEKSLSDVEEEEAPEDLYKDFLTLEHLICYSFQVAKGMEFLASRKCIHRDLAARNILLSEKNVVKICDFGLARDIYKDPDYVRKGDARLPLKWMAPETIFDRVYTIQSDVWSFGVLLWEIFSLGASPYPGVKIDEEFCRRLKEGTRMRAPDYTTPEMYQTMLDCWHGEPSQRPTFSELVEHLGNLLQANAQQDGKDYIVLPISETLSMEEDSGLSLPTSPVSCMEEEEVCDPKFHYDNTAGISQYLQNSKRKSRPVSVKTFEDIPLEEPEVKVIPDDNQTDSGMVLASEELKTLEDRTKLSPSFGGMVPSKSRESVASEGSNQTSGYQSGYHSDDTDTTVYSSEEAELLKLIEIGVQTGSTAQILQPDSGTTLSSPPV

## COc1cc(Nc2ncnc3cc(-c4ccc(I)cc4)sc23)cc(OC)c1OC
Tubulin
  IC50: 2500 nM
RS4-11
  IC50: 170 nM
HeLa [1]
  IC50: 280 nM
[2]
  IC50: > 1000 nM
[3]
  IC50: 10 nM
HT-29
  IC50: 250 nM
Jurkat [4]
  IC50: 300 nM
A549
  IC50: 770 nM
Tubulin (Bos taurus)
  inhibition: 35%

## COc1ccc(-c2cc3ncnc(Nc4cc(OC)c(OC)c(OC)c4)c3s2)cc1
Tubulin
  IC50: 2800 nM
RS4-11
  IC50: 4 nM
HeLa [1]
  IC50: 170 nM
[2]
  IC50: > 1000 nM
[3]
  IC50: 52 nM
HT-29
  IC50: 60 nM
Jurkat [4]
  IC50: 5 nM
A549
  IC50: 430 nM
Tubulin (Bos taurus)
  inhibition: 31%

## COc1cc(Nc2ncnc3cc(-c4ccc(C)cc4)sc23)cc(OC)c1OC
HUVEC [5]
  Activity: Active
[6]
  inhibition: Active
Tubulin
  IC50: 710 nM
RS4-11
  IC50: 2 nM
HeLa [7]
  Activity: Active
HeLa [1]
  IC50: 1 nM
HeLa [8]
  Activity: Active
[2]
  IC50: > 1000 nM
[3]
  IC50: 30 nM
[9]
  Activity: Non-Toxic
HeLa [10]
  Activity: 49.4 - 50%
HT-29
  IC50: 20 nM
HUVEC [11]
  Activity: Active
B16 [12]
  IC50: 23.4 nM
B16 [13]
  Activity: 28%
Jurkat [4]
  IC50: 1 nM
Jurkat [14]
  Activity: Tde
[15]
  GI50: 56 nM
HeLa [16]
  Activity: Active
A549
  IC50: 19 nM
HUVEC [17]
  Activity: Active
HeLa [18]
  Activity: Active
Jurkat [19]
  Activity: Active
B16 [20]
  Activity: 52.5%
HeLa [21]
  Activity: 36.8 - 38%
HeLa [22]
  Activity: Tde
Tubulin (Bos taurus)
  inhibition: 76%
HUVEC [23]
  Activity: Active
[24]
  inhibition: Dose-dependent effect
HUVEC [25]
  Activity: Active
HUVEC [26]
  Activity: Active

## COc1cc(Nc2ncnc3cc(-c4ccccc4)sc23)cc(OC)c1OC
Tubulin
  IC50: 10000 nM
RS4-11
  IC50: 260 nM
HeLa [1]
  IC50: 170 nM
[2]
  IC50: > 1000 nM
[3]
  IC50: 23 nM
HT-29
  IC50: 350 nM
Jurkat [4]
  IC50: 10 nM
A549
  IC50: 2300 nM

## COc1cc(Nc2ncnc3cc(-c4ccc([N+](=O)[O-])cc4)sc23)cc(OC)c1OC
RS4-11
  IC50: 1300 nM
HeLa [1]
  IC50: 4900 nM
HT-29
  IC50: 6300 nM
Jurkat [4]
  IC50: 2000 nM
A549
  IC50: 1100 nM

## COc1cc(Nc2ncnc3cc(-c4ccc(Cl)cc4)sc23)cc(OC)c1OC
Tubulin
  IC50: 3300 nM
RS4-11
  IC50: 5 nM
HeLa [1]
  IC50: 90 nM
[3]
  IC50: 273 nM
HT-29
  IC50: 87 nM
Jurkat [4]
  IC50: 3 nM
A549
  IC50: 600 nM
Tubulin (Bos taurus)
  inhibition: 36%

## COc1cccc(-c2cc3ncnc(Nc4cc(OC)c(OC)c(OC)c4)c3s2)c1
RS4-11
  IC50: 5400 nM
HeLa [1]
  IC50: 3200 nM
HT-29
  IC50: 3300 nM
Jurkat [4]
  IC50: 3000 nM
A549
  IC50: 8800 nM
